The values that follow come from PubChem BioAssay.

Experiment [1] is described as follows: hit retest on RPL19A-GFP reporter strain – cell-based, S. cerevisiae, flow cytometry, cherry picks, mother/daughter gates, confirmation (AID 2270;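 active = GFP response below 50% of the DMSO control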). Particulars: 3 h, at 10 µM, stronger effect = lower value, 100 = same GFP as DMSO wells. A general note: A flow cytometer gives signals particle by particle.
Experiment [2] in a line: yeast TOR pathway reporter LAP4-GFP change – cell-based, cherry picks, flow cytometry, mother/daughter gates, confirmation (AID 2271;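 active = GFP response above 150% of the DMSO control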;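 note: ratio of sample to DMSO plate mean so 100% equals DMSO level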). Particulars: S. cerevisiae LAP4-GFP strain, 3 h, at 10 µM, stronger effect = higher value, 100 means same as DMSO control. The gist of the method:
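System: Alexa 633-stained baker's yeast GFP-fusion strain / Medium: synthetic complete (SC) yeast growth medium / Doses: compound at 10 µM, single point / Times: 3 h treatment at 30 °C with rotation / Detection: HT flow cytometry, GFP fluorescence channel / Benchmarks: DMSO-only negative wells, rapamycin 400 ng/mL positive wells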

Experiment [3] in a line: TOR pathway reporter MEP2-GFP, retest of hits – S. cerevisiae, flow cytometry GFP, cherry picks, confirmation (AID 2272;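 active = GFP response above 150% of the DMSO control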;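 note: ratio of well signal to plate DMSO mean so 100% equals DMSO level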). Conditions: S. cerevisiae MEP2-GFP strain, 3 h, at 10 µM, stronger effect = higher value.
The nature of experiment [4]: yeast AGP1-GFP fluorescence change, single-dose – cell-based, flow cytometry, S. cerevisiae, cherry picks, confirmation (AID 2273).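 Note: median GFP channel fluorescence over the whole cell population gate.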 Particulars: S. cerevisiae AGP1-GFP strain, 3 h, at 10 µM.
Experiment [5] in a line: TOR pathway CIT2 reporter hit retest – S. cerevisiae, GFP fusion, cherry picks, mother/daughter gates, confirmation (AID 2274). Particulars: S. cerevisiae CIT2-GFP strain, flow cytometry, 3 h, at 10 µM, stronger effect = higher value.
Setting [6] is: measured here: daughter cell gate.
Setting [7] is: measured here: mother cell gate.
Setting [8] is: measured here: daughter cell gate response.
The mark [9] stands for this setting: measured here: mother cell gate response.

Activity calls are given as the source filed them.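 Rule for the calls, unless noted: active = GFP response above 150% of the DMSO level; inconclusive = fewer than 70 events counted for a yeast strain; inactive = the rest.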

For the compound `CC1CN(c2nc3ccccn3c(=O)c2/C=C(\C#N)C(=O)N2CCOCC2)CC(C)O1` (stereo not drawn), the GFP response vs DMSO in experiment [1] was 98.5% (inactive); in experiment [1] (setting [6]) it was 99.3%; in experiment [1] (setting [7]), 98.4%; in experiment [3], 101% (inactive). For the same compound, the GFP response relative to DMSO is 102% (inactive) in experiment [2], 97.5% in experiment [2] (setting [8]) and 104% in experiment [2] (setting [9]). Besides, the GFP response, % of DMSO in experiment [4] is 95% (inactive); in experiment [5] it was 100% (inactive); in experiment [5] (setting [6]), 99.3%; in experiment [5] (setting [7]), 102%.
With `O=C(OCc1cc(Cl)ccc1OC(F)F)c1ccc([N+](=O)[O-])o1`, the GFP response vs DMSO was 97% (inactive) in experiment [1], 99.8% in experiment [1] (setting [6]), 94% in experiment [1] (setting [7]) and 100% (inactive) in experiment [3]. For the same compound, the GFP response relative to DMSO in experiment [2] is 114% (inactive); in experiment [2] (setting [8]), 110%; in experiment [2] (setting [9]) it was 120%. Also, the GFP response, % of DMSO in experiment [4] was 95.7% (inactive); in experiment [5], 95.2% (inactive); in experiment [5] (setting [6]), 98.1%; in experiment [5] (setting [7]), 92.3%.
As to `COC(=O)c1ccc(Cn2cc(/C=C\[N+](=O)[O-])c3ccccc32)o1`, the GFP response vs DMSO in experiment [1] is 103% (inactive); in experiment [1] (setting [6]), 104%; in experiment [1] (setting [7]) it was 102%; in experiment [3], 106% (inactive). Also, the figures for the GFP response relative to DMSO in experiment [2], in experiment [2] (setting [8]) and in experiment [2] (setting [9]) were 122% (inactive), 115% and 127%, respectively. Further, the GFP response, % of DMSO was 98.2% (inactive) in experiment [4], 96.4% (inactive) in experiment [5], 100% in experiment [5] (setting [6]) and 92.1% in experiment [5] (setting [7]).
Regarding `O=S(=O)(/N=C(/Sc1ccccc1)c1ccccc1)c1ccccc1`, the GFP response vs DMSO is 92% (inactive) in experiment [1], 92.5% in experiment [1] (setting [6]), 89.8% in experiment [1] (setting [7]) and 106% (inactive) in experiment [3]. Moreover, the GFP response relative to DMSO was 179% (active) in experiment [2], 152% in experiment [2] (setting [8]) and 180% in experiment [2] (setting [9]). Also, the GFP response, % of DMSO is 101% (inactive) in experiment [4], 84.7% (inactive) in experiment [5], 88.7% in experiment [5] (setting [6]) and 79.2% in experiment [5] (setting [7]).
As for `CCCC(=O)Nc1ccc(C(=O)/C=C/c2ccc(SC)cc2)cc1`, the GFP response vs DMSO is 99.5% (inactive) in experiment [1], 98.1% in experiment [1] (setting [6]), 99.2% in experiment [1] (setting [7]) and 102% (inactive) in experiment [3]. Further, the GFP response relative to DMSO is 105% (inactive) in experiment [2], 103% in experiment [2] (setting [8]) and 105% in experiment [2] (setting [9]). Moreover, the GFP response, % of DMSO in experiment [4] was 97.2% (inactive); in experiment [5], 95.2% (inactive); in experiment [5] (setting [6]), 94.8%; in experiment [5] (setting [7]), 93.4%.
Regarding `CCCc1cc(=O)n(-c2nc3ccccc3s2)[nH]1`, the GFP response vs DMSO in experiment [1] was 102% (inactive); in experiment [1] (setting [6]) it was 102%; in experiment [1] (setting [7]), 101%; in experiment [3], 99% (inactive). Moreover, the GFP response relative to DMSO was 101% (inactive) in experiment [2], 101% in experiment [2] (setting [8]) and 99.4% in experiment [2] (setting [9]). Besides, the GFP response, % of DMSO in experiment [4] is 104% (inactive); in experiment [5], 97.3% (inactive); in experiment [5] (setting [6]) it was 97.4%; in experiment [5] (setting [7]) it was 96.8%.
`COc1ccc(CN2CCN(c3ncccn3)CC2)c(C)c1C`: the GFP response vs DMSO in experiment [1] is 96.2% (inactive); in experiment [1] (setting [6]), 98.1%; in experiment [1] (setting [7]), 95.2%; in experiment [3], 99.3% (inactive). Also, the GFP response relative to DMSO in experiment [2] is 100% (inactive); in experiment [2] (setting [8]), 101%; in experiment [2] (setting [9]), 100%. Also, the GFP response, % of DMSO in experiment [4] is 100% (inactive); in experiment [5], 100% (inactive); in experiment [5] (setting [6]) it was 101%; in experiment [5] (setting [7]), 102%.
For the compound `Cc1ccc(N2C(=O)C3C4C=CC(CNC(=S)N5CCN(c6ccccn6)CC5)(O4)C3C2=O)cc1` (stereo not drawn), the GFP response vs DMSO is 98.7% (inactive) in experiment [1], 99.6% in experiment [1] (setting [6]), 98.6% in experiment [1] (setting [7]) and 106% (inactive) in experiment [3]. For the same compound, the GFP response relative to DMSO is 113% (inactive) in experiment [2], 109% in experiment [2] (setting [8]) and 111% in experiment [2] (setting [9]). Also, the GFP response, % of DMSO in experiment [4] was 105% (inactive); in experiment [5], 99.3% (inactive); in experiment [5] (setting [6]), 100%; in experiment [5] (setting [7]), 96.8%.
With `COc1cccc(NC(=O)/C=C/c2ccc([N+](=O)[O-])cc2)c1`, the GFP response vs DMSO in experiment [1] is 96% (inactive); in experiment [1] (setting [6]), 97.6%; in experiment [1] (setting [7]), 93.2%; in experiment [3], 109% (inactive). In addition, the GFP response relative to DMSO in experiment [2] was 102% (inactive); in experiment [2] (setting [8]) it was 101%; in experiment [2] (setting [9]), 104%. For the same compound, the GFP response, % of DMSO is 95.7% (inactive) in experiment [4], 88.6% (inactive) in experiment [5], 90.2% in experiment [5] (setting [6]) and 88.2% in experiment [5] (setting [7]).
Consider `O=C(O)C1Sc2[nH]c(=O)sc2C2c3cc(Br)ccc3OC(=O)C12` (stereo not drawn), for which the GFP response vs DMSO is 96.3% (inactive) in experiment [1], 97.6% in experiment [1] (setting [6]), 96.8% in experiment [1] (setting [7]) and 195% (active) in experiment [3]. Besides, the GFP response relative to DMSO in experiment [2] was 171% (active); in experiment [2] (setting [8]) it was 150%; in experiment [2] (setting [9]), 200%. Moreover, the GFP response, % of DMSO is 102% (inactive) in experiment [4], 111% (inactive) in experiment [5], 108% in experiment [5] (setting [6]) and 113% in experiment [5] (setting [7]).
As for `O=S(=O)(c1ccc(-c2ccccc2)cc1)N1CCOCC1`, the GFP response vs DMSO in experiment [1] was 96.7% (inactive); in experiment [1] (setting [6]), 96.1%; in experiment [1] (setting [7]) it was 94.8%; in experiment [3], 103% (inactive). In addition, the results for the GFP response relative to DMSO in experiment [2], in experiment [2] (setting [8]) and in experiment [2] (setting [9]) were 97.7% (inactive), 97.5% and 97.4%, respectively. Moreover, the GFP response, % of DMSO in experiment [4] is 99.5% (inactive); in experiment [5] it was 95.8% (inactive); in experiment [5] (setting [6]) it was 95.8%; in experiment [5] (setting [7]), 93.8%.
For the compound `CNC(=O)/C(C#N)=C/c1c(N2CC(C)OC(C)C2)nc2ccccn2c1=O` (stereo not drawn), the GFP response vs DMSO was 97.6% (inactive) in experiment [1], 88.7% in experiment [1] (setting [6]), 90.1% in experiment [1] (setting [7]) and 101% (inactive) in experiment [3]. The GFP response relative to DMSO in experiment [2] is 94.4% (inactive); in experiment [2] (setting [8]) it was 92.6%; in experiment [2] (setting [9]) it was 92%. Moreover, the GFP response, % of DMSO is 110% (inactive) in experiment [4], 98.8% (inactive) in experiment [5], 95.6% in experiment [5] (setting [6]) and 85.8% in experiment [5] (setting [7]).
For `COc1ccc(OC)c(S(=O)(=O)ON2C(=O)c3ccccc3C2=O)c1`, the GFP response vs DMSO in experiment [1] was 105% (inactive); in experiment [1] (setting [6]), 98.3%; in experiment [1] (setting [7]), 93.8%; in experiment [3] it was 114% (inactive). Also, the GFP response relative to DMSO in experiment [2] is 156% (active); in experiment [2] (setting [8]), 157%; in experiment [2] (setting [9]), 158%. For the same compound, the GFP response, % of DMSO is 96.9% (inactive) in experiment [4], 102% (inactive) in experiment [5], 119% in experiment [5] (setting [6]) and 87.5% in experiment [5] (setting [7]).
